RanGTP-Imp inh: disruptors of Ran-importin-beta complex formation – biochemical, FRET, CFP-Ran, YFP-importin-beta, homogeneous, primary screen; cell-free CFP-Ran/YFP-importin-beta FRET ratio; inhibition, % (no concentration beside the values); hit rate 1.1% among 300,000; AID 2216;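 active = more than half of the replicate wells show a fall in the fluorescence ratio signal beyond about 16%, limit read from the data, passing the limit was not always enough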;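 also: 0% = DMSO wells and 100% = Ran loaded with GDP instead of GTP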
Runt-SMMHC FRET: inhibitors of human RUNX1 Runt domain binding to CBFb-SMMHC; Q01196+Q13951; Cerulean-Runt/Venus-CBFb-SMMHC FRET ratio 530/480, 1 h; inhibition, % at 20 µM; hit rate 0.74% among 220,000; AID 1434;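 active = mean inhibition across duplicate retests at 20 µM reaching about 50%, limit read from the data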;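 also: 0% = DMSO wells and 100% = wells with excess untagged CBFb-SMMHC; inhibitors lower the FRET ratio by blocking Runt binding to CBFb-SMMHC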
Tb hexokinase: blocks Trypanosoma brucei hexokinase 1 activity | recombinant TbHK1, G6PDH-coupled NADH A340 | inhibition, % at 10 µM | hit rate 0.11% among 220,000 | AID 1430;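 active = inhibition of 50% or more in the single-dose primary screen; inactive = inhibition below 50%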
Hck Nef HTS: blocks Nef-activated human Hck kinase; inhibition, % at 20 µM; hit rate 0.68% among 220,000; Recombinant Hck-YEEI plus Nef, Z-Lyte FRET kinase assay;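 active = Hck-Nef kinase inhibition above about 50%, limit read from the data; inactive = inhibition below that limit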;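 also: 0% = DMSO with Hck plus Nef and 100% = Hck alone without Nef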
Runt-CBFb FRET: inhibitors of human RUNX1 Runt domain binding to CBFb. inhibition, % at 20 µM. hit rate 0.46% among 220,000. Q01196+Q13951. AID 1496. Cerulean-Runt/Venus-CBFb FRET ratio 530/480, 1 h;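 active = inhibition over about 50% at 20 µM in the single-dose screen, limit read from the data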;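 also: 0% = DMSO wells and 100% = excess unlabeled CBFb competitor control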
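Assay system: Cerulean-Runt domain / Medium: Tris 50 mM pH 7.5, KCl, K2SO4, 0.01% BSA / Timing: protein complex preformed 1 h, compound exposure 1 h, room temperature, dark / Measured by: FRET, excitation 422 nm, emission at 530 and 480 nm / Evaluation: loss of energy transfer signal / Control set: 5 µM unlabeled CBFb as full-inhibition high control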
* marks the source's active call; other numbers are inactive results; ? = inconclusive; nt = not tested or not shown. The list is not random: actives were taken first. Their share in the collection is about 1.9%.

SMILES	RanGTP-Imp inh	Runt-SMMHC FRET	Tb hexokinase	Hck Nef HTS	Runt-CBFb FRET
Cc1cc(/C(N)=N/OC(=O)c2ccccc2Cl)no1	-3	-1	-7	9	0
Cc1cc(-c2nc3cccnc3s2)ccc1NS(=O)(=O)c1ccc2c(c1)OCCO2	71*	119*	-53	71*	102*
COc1cc(C)c(CN2CCN(C(C)C(=O)NC(C)c3ccccc3)CC2)cc1OC (stereo not drawn)	0	nt	nt	nt	nt
O=C(O)C1Nc2c(O)cc(Cl)c([N+](=O)[O-])c2C2C=CCC12 (stereo not drawn)	-9	40	41	70*	19
CCN1CC=C2C(C#N)=C(N)C(C#N)(C#N)[C@H](c3cccc(OC)c3OC)[C@H]2C1	nt	62*	-6	18	41
COc1ccc(S(=O)(=O)NCC2CC3C=CC2C3)cc1OC (stereo not drawn)	4	nt	nt	nt	nt
N#C/C(=C\c1ccc(F)cc1)C(=O)Nc1ccccn1	39*	nt	nt	nt	nt
CCOCCCn1c(=NC(C)=O)c(C(=O)OCC)cc2c(=O)n3ccccc3nc21	77*	63*	-9	119*	52*
O=c1c2ccccc2n(CC(O)CN2CCOCC2)c2ccccc12 (stereo not drawn)	79*	nt	nt	nt	nt
CC(C)(C)c1ccc(C(=O)Nc2cccc3c(=O)[nH][nH]c(=O)c23)cc1	39*	78	4	-4	4
N#CC(C#N)=C1C=C2C=C(N3CCCCCC3)CCC2CC1 (stereo not drawn)	45*	83*	-5	3	4
COc1ccc(C(=O)NCCc2nnc3ccc(SCC(=O)N4CCCC4)nn23)cc1	-3	nt	nt	nt	nt
CS(=O)(=O)N(CC(=O)N1CCCC1)Cc1ccc(Cl)cc1	-2	1	38	1	-1
CCCN1CCC(NC23CC4CC(CC(C4)C2)C3)CC1	2	nt	nt	nt	nt
COc1ccc(C(=O)CCC(=O)N2CCN(c3ccc(C)cc3)C(C)C2)cc1 (stereo not drawn)	1	nt	nt	nt	nt
COc1ccc(NC(=O)NNc2cc(N3CCOCC3)nc(N3CCOCC3)n2)cc1	66*	4	-1	19	2
COC(=O)Cn1c2ccccc2c2nc3ccccc3nc21	11	nt	nt	nt	nt
Cc1cc(-c2ccc(NC(=O)[C@@H]3CCCC[C@@H]3C(=O)O)c(C)c2)ccc1NC(=O)[C@@H]1CCCC[C@@H]1C(=O)O	?	-4	8	1	5
COc1ccc(CCNC(=O)CSc2nc3cc(Cl)ccc3o2)cc1OC	-4	-1	-9	2	2
COc1ccc(NC(=O)CN(C)CC(=O)NCC(=O)Nc2ccc(F)cc2)cc1	2	nt	nt	nt	nt
CCSc1nc(N)c2c3c(sc2n1)CN(C)CC3	5	18	-83	-5	2
CCOC(=O)c1c(C)[nH]c(C(=O)CN2CC(C)OC(C)C2)c1C (stereo not drawn)	29*	-1	1	-1	-4
Cc1ccccc1NCCC(=O)Nc1ccc(Cl)cc1	-1	nt	nt	nt	nt
N=c1c(S(=O)(=O)c2ccc(Cl)cc2)cc2c(=O)n3ccccc3nc2n1Cc1ccco1	96*	nt	nt	nt	nt
O=c1[nH]c(/C=C\c2ccccc2F)nc(O)c1[N+](=O)[O-]	0	nt	nt	nt	nt
SMILES	RanGTP-Imp inh	Runt-SMMHC FRET	Tb hexokinase	Hck Nef HTS	Runt-CBFb FRET
COC(=O)c1cc2c(-c3ccccc3)cc3ccccn3c-2c1C(=O)OC	-1	54*	-18	1	38
CN1CCc2c(sc(NC(=O)c3ccc(S(=O)(=O)N4CCCCCC4)cc3)c2C(N)=O)C1	58*	nt	nt	nt	nt
O=P(c1ccccc1)(c1ccccc1)c1nc(-c2ccccc2)oc1NCc1ccccc1	2	-2	3	18	-3
C=CCNc1nc(NCc2ccccc2)c(C#N)c2c1CN(C)CC2	109*	65*	-16	6	35
O=C(c1cc2c(=O)n3ccccc3nc2s1)N1CCN(Cc2ccc3c(c2)OCO3)CC1	-2	33	-17	32	26
CCN(CC)c1ccc2c(O)cc(=O)oc2c1	5	-5	-37	20	0
CC(CCCN(C)C)C(Cc1ccccc1)c1ccccc1 (stereo not drawn)	2	nt	nt	nt	nt
Cn1c(=O)n(Cc2ccccc2F)c2ccccc21	40*	-1	2	5	2
COc1ccc2nc(Nc3nc(C)c(C(C)=O)s3)sc2c1	18*	42	-6	-9	11
O=C(Nc1ccc2c(c1)OCO2)c1cnn2c(C(F)(F)F)cc(-c3ccco3)nc12	nt	-5	-21	1	-5
CC(=O)N1CC2(C)CN(C(C)=O)CC(C)(C1)C2	-4	3	-2	7	2
CCCn1nc(NC(=O)c2ccco2)c2cc3cc(C)ccc3nc21	79*	82*	-2	-9	49
COc1ccc(-c2cc(C(F)F)n3ncc(C(=O)NCC4CCCO4)c3n2)cc1 (stereo not drawn)	58*	62*	-5	1	18
O=S(=O)(c1ccc(N2CCC(c3ccc(Cl)cc3)=N2)cc1)N(CCO)CCO	?	108*	-35	82*	48

High-throughput results (PubChem BioAssay)
